Broadly, the inhibition is the relative decrease from the control value, in per cent.

Several values for one entry are separate records, joined by “and”; a condition that tells them apart may be missing. Equal entries are not always repeated.

Endothelial PAS domain-containing protein 1 (Homo sapiens), sequence (Q99814 whole entry, looked up, the tested form may be a part): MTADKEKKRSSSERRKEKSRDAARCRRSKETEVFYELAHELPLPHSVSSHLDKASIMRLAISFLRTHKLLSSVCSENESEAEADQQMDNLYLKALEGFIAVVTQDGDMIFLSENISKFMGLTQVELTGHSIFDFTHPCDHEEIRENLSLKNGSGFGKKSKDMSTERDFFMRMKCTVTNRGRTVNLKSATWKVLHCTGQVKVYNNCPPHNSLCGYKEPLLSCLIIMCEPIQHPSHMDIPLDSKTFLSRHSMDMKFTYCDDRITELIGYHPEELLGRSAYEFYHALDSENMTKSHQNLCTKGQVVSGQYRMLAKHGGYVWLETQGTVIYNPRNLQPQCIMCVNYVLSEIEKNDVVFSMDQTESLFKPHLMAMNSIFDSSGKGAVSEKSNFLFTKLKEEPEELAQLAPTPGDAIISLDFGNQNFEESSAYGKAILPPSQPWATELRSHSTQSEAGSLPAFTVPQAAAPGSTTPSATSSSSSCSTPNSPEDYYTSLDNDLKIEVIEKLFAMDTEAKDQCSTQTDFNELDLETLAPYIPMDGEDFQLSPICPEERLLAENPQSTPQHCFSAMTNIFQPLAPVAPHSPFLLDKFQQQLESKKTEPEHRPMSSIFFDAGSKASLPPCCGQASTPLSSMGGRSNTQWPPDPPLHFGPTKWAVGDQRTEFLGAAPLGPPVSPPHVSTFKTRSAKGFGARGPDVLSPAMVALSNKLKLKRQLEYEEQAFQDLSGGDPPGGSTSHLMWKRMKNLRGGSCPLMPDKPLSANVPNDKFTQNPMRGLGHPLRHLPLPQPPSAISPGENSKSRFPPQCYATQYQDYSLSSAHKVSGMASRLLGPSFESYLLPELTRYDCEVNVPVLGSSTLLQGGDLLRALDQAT

This experiment has as its target Endothelial PAS domain-containing protein 1 (Homo sapiens) (UniProt Q99814). Nature of the experiment: HIF-1a and HIF-2a reporter inhibitors, SAR follow-up, cell-based, luminescence, MIAPaCa-2, 786-0, panel (AID 652011). Conditions: MIAPaCa-2/PANC HIF reporter, luciferase luminescence, desferoxamine, overnight, HIF2a PANC, run 2; at 99 µM (top of the series). The method in brief:
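Reagent: Desferoxamine added before compound | Doses: Compounds from 10 mM and 0.3125 mM stocks, 1% DMSO final | Times: Overnight seeding and compound exposure, 37 °C, 5% CO2, 10-min detection | Measured by: One-Glo luciferase luminescence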
For the compound `CCNC(=O)CCc1nc(-c2ccccc2Cl)no1`, the inhibition came out at 13.5%.
The same measure for `COC(=O)CCc1nc(-c2ccc(C(C)(C)C)cc2)no1`: 128%; for `CC(C)(C)c1ccc(-c2noc(CCC(=O)NC3CCCC3)n2)cc1`: 121%.
Turning to `CCN(CC)C(=O)CCc1nc(-c2ccc(C(C)(C)C)cc2)no1`, the inhibition was 76.8% and 78.5%.
To `COc1cccc(NC(=O)CCc2nc(-c3ccc(C(C)(C)C)cc3)no2)c1` belongs 131%; to `CC(C)(C)c1ccc(-c2noc(CCC(=O)Nc3cccnc3)n2)cc1`, 126%; to `CCC(C)NC(=O)CCc1nc(-c2ccc(C(C)(C)C)cc2)no1` (stereo unspecified), 52.2%.
To `CC(C)(C)c1ccc(-c2noc(CCC(=O)N3CCOCC3)n2)cc1` belongs 32.4%.
The same measure for `CCCCc1ccc(-c2noc(CCC(=O)NC)n2)cc1`: -4.31%; for `CCOc1ccc(-c2noc(CCC(=O)O)n2)cc1`: 109%.
As to `CCNC(=O)CCc1nc(-c2ccccc2C)no1`, the inhibition is -1.15%.
The same measure for `CCNC(=O)CCc1nc(-c2cccc(C)c2)no1`: -15.7%; for `CC(C)(C)NC(=O)CCc1nc(-c2ccc(C(C)(C)C)cc2)no1`: 102%.
To `CCCNC(=O)CCc1nc(-c2ccc(C(C)(C)C)cc2)no1` belongs 73%; to `CCc1ccc(-c2noc(CCC(=O)NC(C)(C)C)n2)cc1`, -22.9%.
Take `CC(C)(C)c1ccc(-c2noc(CCC(=O)Nc3ccccc3)n2)cc1`: the inhibition was determined as 128%.
The same measure for `CNC(=O)CCc1nc(-c2ccc(C(C)(C)C)cc2)no1`: 47.3%; for `CC(C)c1ccc(-c2noc(CCC(=O)NC(C)(C)C)n2)cc1`: 90%; for `CCNC(=O)CCc1nc(-c2cccc(F)c2)no1`: -6.32%.
In the case of `CC(C)(C)c1ccc(-c2noc(CCC(=O)NCC3CCCO3)n2)cc1` (stereo unspecified), the inhibition came out at 16.7%.
To `CCNC(=O)CCc1nc(-c2ccc(C(C)(C)C)cc2)no1` belongs 84.7% and 55.9%; to `O=C(CCc1nc(-c2ccccc2)no1)NC1CC1`, 56.6%; to `CCCCc1ccc(-c2noc(CCC(=O)NC(C)CC)n2)cc1` (stereo unspecified), 37.9%.
To `CC(C)(C)c1ccc(-c2noc(CCC(=O)NC3CC3)n2)cc1` belongs 50%; to `CCCCc1ccc(-c2noc(CCC(=O)NCC)n2)cc1`, 9.61%; to `CCNC(=O)CCc1nc(-c2c(Cl)cccc2Cl)no1`, 31.9%.
Turning to `CC(C)NC(=O)CCc1nc(-c2ccc(C(C)(C)C)cc2)no1`, the inhibition is 64.9%.
To `C=CCNC(=O)CCc1nc(-c2ccc(C(C)(C)C)cc2)no1` belongs 82%; to `CNC(=O)CCc1nc(-c2ccc(C)cc2)no1`, 76.6%.
To `CCC(C)NC(=O)CCc1nc(-c2ccc(C(C)C)cc2)no1` (stereo unspecified) belongs 38.4%; to `CC(C)c1ccc(-c2noc(CCC(=O)NC3CC3)n2)cc1`, 26.7%.

(Values after PubChem BioAssay AID652011 (Sanford-Burnham Center for Chemical Genomics, 2013).)
